Assay [1] addresses T1, Mitogen-activated protein kinase kinase kinase 15 (Homo sapiens) (UniProt Q6ZN16).
T1 sequence (whole entry): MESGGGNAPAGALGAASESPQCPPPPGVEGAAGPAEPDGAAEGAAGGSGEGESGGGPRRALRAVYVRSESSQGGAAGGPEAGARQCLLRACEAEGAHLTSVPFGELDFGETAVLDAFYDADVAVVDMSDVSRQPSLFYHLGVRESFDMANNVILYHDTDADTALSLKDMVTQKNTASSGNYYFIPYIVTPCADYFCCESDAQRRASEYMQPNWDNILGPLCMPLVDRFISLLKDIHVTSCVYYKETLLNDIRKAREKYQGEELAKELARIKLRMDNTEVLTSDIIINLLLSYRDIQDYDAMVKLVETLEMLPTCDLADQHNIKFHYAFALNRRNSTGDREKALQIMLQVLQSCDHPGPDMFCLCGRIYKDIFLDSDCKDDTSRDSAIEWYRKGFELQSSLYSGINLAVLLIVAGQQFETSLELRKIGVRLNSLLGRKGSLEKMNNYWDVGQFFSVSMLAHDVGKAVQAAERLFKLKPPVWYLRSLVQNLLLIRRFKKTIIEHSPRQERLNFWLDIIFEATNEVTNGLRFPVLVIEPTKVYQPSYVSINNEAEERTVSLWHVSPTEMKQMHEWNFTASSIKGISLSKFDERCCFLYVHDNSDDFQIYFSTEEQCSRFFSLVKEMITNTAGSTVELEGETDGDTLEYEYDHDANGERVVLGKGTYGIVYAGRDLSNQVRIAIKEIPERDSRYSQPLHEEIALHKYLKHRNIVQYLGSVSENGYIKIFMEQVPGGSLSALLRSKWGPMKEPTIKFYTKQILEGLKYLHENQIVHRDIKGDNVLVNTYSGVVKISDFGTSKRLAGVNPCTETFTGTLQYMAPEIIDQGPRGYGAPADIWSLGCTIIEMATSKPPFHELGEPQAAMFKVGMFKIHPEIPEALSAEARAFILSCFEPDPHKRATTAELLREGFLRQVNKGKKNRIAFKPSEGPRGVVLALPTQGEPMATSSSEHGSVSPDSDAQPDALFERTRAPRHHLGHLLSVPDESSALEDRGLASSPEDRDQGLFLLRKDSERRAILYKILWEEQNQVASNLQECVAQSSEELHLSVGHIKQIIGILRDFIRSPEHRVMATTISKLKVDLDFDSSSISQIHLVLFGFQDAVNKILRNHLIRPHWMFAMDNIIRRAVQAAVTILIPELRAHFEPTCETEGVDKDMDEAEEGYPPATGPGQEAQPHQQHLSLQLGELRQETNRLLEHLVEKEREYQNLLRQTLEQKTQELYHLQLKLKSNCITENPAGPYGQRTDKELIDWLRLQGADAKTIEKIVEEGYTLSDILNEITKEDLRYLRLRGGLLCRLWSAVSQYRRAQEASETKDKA
Nature of the assay: Inhibition of MAP3K15 (unknown origin) assessed as residual activity at 100 nM by KINOMEscan analysis relative to control.

Assay [2] addresses Calcium/calmodulin-dependent protein kinase type 1D (Homo sapiens) (UniProt Q8IU85). Nature of the assay: Inhibition of CAMK1D (unknown origin) assessed as residual activity at 100 nM by KINOMEscan analysis relative to control.
Assay [3] addresses Serine/threonine-protein kinase VRK2 (Homo sapiens) (UniProt Q86Y07). Nature of the assay: Inhibition of VRK2 (unknown origin) assessed as residual activity at 100 nM by KINOMEscan analysis relative to control.
Assay [4] deals with Macrophage-stimulating protein receptor (Homo sapiens) (UniProt Q04912). Nature of the assay: Inhibition of MST1R (unknown origin) assessed as residual activity at 100 nM by KINOMEscan analysis relative to control.
In assay [5] the target is Ephrin type-A receptor 4 (Homo sapiens) (UniProt P54764). Nature of the assay: Inhibition of EPHA4 (unknown origin) assessed as residual activity at 100 nM by KINOMEscan analysis relative to control.
The test system of assay [6] is Receptor-type tyrosine-protein kinase FLT3 (Homo sapiens), P36888 [D835H]. Nature of the assay: Inhibition of FLT3 D835H mutant (unknown origin) assessed as residual activity at 100 nM by KINOMEscan analysis relative to control.
Assay [7] deals with Tyrosine-protein kinase Srms (Homo sapiens) (UniProt Q9H3Y6). Nature of the assay: Inhibition of SRMS (unknown origin) assessed as residual activity at 100 nM by KINOMEscan analysis relative to control.
In assay [8] the target is Activin receptor type-2A (Homo sapiens) (UniProt P27037). Nature of the assay: Inhibition of ACVR2A (unknown origin) assessed as residual activity at 100 nM by KINOMEscan analysis relative to control.
For assay [9], the target named is Platelet-derived growth factor receptor beta (Homo sapiens) (UniProt P09619). Nature of the assay: Inhibition of PDGFRB (unknown origin) assessed as residual activity at 100 nM by KINOMEscan analysis relative to control.
Assay [10] has as its target Cyclin-dependent kinase 14 (Homo sapiens) (UniProt O94921). Nature of the assay: Inhibition of PFTK1 (unknown origin) assessed as residual activity at 100 nM by KINOMEscan analysis relative to control.
In assay [11] the target is Phosphatidylinositol 4,5-bisphosphate 3-kinase catalytic subunit alpha isoform (Homo sapiens) (UniProt P42336). Nature of the assay: Inhibition of PIK3CA (unknown origin) assessed as residual activity at 100 nM by KINOMEscan analysis relative to control.
Assay [12] addresses Calcium/calmodulin-dependent protein kinase kinase 1 (Homo sapiens) (UniProt Q8N5S9). Nature of the assay: Inhibition of CAMKK1 (unknown origin) assessed as residual activity at 100 nM by KINOMEscan analysis relative to control.
Assay [13] concerns Tyrosine-protein kinase ABL1 (Homo sapiens), P00519 [F317L]. Nature of the assay: Inhibition of nonphosphorylated ABL1 F317L mutant (unknown origin) assessed as residual activity at 100 nM by KINOMEscan analysis relative to control.
For assay [14], the target named is Mast/stem cell growth factor receptor Kit (Homo sapiens) (UniProt P10721). Nature of the assay: Inhibition of KIT (unknown origin) assessed as residual activity at 100 nM by KINOMEscan analysis relative to control.
Assay [15] concerns the target Mitotic checkpoint serine/threonine-protein kinase BUB1 (Homo sapiens) (UniProt O43683). Nature of the assay: Inhibition of BUB1 (unknown origin) assessed as residual activity at 100 nM by KINOMEscan analysis relative to control.
The next assay relates to K562. Nature of the assay: Effect on total ERK level in human K562 cells incubated for 60 mins by HTRF analysis. Type of assay: functional, cell-based. In a few lines:
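K-562 cells (wild-type KRAS) were sourced from ATCC. Cells were incubated with compound for 60 min, and total ERK was quantified alongside pERK.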
In general terms: Time-resolved FRET reads energy transfer from a long-lived donor to a nearby acceptor.

Assay [16] has as its target Calcium/calmodulin-dependent protein kinase type 1B (Homo sapiens) (UniProt Q6P2M8). Nature of the assay: Inhibition of CAMK1B (unknown origin) assessed as residual activity at 1000 nM by KINOMEscan analysis relative to control.

Structures are written as SMILES. Calls of active or inactive are those of the source. The calls are words filed in the database; no cut-off is given here.

Chain of Mitotic checkpoint serine/threonine-protein kinase BUB1 (Homo sapiens) (O43683 whole entry, looked up): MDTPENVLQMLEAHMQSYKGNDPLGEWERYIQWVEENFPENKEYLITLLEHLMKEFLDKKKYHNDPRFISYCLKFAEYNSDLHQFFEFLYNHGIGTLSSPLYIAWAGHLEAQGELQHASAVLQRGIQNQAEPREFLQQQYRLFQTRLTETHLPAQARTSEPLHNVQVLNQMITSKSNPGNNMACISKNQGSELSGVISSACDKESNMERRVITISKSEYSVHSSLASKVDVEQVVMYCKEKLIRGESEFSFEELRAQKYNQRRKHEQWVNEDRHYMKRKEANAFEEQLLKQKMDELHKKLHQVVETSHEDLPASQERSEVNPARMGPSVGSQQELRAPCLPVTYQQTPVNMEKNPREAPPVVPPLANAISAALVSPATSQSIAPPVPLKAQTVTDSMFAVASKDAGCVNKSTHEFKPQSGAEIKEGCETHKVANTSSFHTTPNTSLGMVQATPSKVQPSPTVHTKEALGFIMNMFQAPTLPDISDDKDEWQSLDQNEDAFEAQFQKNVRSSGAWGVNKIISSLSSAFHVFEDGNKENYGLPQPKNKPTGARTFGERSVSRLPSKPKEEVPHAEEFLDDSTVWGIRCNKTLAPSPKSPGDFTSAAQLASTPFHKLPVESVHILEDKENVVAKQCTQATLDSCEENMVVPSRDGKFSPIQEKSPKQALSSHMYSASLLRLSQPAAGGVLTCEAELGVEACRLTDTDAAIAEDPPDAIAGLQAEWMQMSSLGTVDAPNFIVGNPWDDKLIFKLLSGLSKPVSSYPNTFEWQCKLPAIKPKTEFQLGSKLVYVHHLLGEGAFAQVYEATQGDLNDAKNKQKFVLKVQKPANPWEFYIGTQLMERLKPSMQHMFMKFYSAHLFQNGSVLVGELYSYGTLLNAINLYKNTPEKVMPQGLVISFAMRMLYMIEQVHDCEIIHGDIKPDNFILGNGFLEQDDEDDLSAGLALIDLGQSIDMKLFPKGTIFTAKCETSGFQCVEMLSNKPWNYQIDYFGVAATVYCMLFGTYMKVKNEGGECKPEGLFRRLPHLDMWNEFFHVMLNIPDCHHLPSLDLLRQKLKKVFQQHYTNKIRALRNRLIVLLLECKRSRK
Chain of Calcium/calmodulin-dependent protein kinase type 1B (Homo sapiens) (Q6P2M8 whole entry): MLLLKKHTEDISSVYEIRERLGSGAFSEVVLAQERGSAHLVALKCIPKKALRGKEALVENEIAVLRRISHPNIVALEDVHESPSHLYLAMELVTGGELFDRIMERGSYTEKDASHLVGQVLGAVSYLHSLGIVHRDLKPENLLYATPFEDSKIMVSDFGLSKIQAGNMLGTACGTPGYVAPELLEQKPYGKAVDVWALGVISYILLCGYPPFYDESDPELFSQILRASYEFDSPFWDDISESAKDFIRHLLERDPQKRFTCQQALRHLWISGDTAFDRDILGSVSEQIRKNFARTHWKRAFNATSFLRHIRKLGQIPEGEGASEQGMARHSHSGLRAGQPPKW
Chain of Mast/stem cell growth factor receptor Kit (Homo sapiens) (P10721 whole entry): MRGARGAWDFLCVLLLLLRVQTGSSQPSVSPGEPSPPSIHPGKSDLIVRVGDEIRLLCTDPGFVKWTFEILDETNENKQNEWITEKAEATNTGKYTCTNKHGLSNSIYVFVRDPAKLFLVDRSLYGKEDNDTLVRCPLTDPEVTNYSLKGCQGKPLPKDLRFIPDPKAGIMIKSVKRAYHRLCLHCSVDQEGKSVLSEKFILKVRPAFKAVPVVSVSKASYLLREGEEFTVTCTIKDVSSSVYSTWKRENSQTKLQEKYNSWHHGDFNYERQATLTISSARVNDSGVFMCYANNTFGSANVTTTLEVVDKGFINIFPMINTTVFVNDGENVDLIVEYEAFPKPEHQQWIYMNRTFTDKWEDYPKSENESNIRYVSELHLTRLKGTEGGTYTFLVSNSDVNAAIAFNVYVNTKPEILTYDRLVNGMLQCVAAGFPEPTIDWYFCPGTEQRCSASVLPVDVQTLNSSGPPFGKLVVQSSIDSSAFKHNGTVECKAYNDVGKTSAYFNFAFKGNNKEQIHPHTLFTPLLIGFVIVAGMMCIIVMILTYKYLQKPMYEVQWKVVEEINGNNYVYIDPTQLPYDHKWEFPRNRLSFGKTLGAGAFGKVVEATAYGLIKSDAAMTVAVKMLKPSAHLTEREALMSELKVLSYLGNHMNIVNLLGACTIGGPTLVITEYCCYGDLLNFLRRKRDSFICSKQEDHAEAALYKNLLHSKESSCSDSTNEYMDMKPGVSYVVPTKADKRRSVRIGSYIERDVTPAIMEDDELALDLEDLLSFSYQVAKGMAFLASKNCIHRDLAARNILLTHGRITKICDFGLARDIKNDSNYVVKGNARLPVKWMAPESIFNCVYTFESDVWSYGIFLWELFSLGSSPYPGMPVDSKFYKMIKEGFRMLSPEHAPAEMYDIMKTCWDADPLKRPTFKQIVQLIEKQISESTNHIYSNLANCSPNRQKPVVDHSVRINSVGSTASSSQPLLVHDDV
Chain of Serine/threonine-protein kinase VRK2 (Homo sapiens) (Q86Y07 whole entry): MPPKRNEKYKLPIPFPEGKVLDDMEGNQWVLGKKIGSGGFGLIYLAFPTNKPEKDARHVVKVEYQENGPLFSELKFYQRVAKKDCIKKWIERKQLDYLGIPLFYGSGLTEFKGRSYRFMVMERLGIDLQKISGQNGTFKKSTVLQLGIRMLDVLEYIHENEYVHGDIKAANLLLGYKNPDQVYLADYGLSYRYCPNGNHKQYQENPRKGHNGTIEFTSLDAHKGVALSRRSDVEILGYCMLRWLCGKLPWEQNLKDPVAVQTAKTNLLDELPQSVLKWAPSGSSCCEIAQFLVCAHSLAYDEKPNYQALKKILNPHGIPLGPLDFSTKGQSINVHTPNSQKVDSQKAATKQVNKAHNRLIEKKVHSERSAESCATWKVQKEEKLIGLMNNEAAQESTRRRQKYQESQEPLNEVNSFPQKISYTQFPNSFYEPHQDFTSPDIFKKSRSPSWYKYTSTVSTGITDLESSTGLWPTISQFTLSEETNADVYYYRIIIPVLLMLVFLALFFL
Chain of Calcium/calmodulin-dependent protein kinase kinase 1 (Homo sapiens) (Q8N5S9 whole entry, looked up): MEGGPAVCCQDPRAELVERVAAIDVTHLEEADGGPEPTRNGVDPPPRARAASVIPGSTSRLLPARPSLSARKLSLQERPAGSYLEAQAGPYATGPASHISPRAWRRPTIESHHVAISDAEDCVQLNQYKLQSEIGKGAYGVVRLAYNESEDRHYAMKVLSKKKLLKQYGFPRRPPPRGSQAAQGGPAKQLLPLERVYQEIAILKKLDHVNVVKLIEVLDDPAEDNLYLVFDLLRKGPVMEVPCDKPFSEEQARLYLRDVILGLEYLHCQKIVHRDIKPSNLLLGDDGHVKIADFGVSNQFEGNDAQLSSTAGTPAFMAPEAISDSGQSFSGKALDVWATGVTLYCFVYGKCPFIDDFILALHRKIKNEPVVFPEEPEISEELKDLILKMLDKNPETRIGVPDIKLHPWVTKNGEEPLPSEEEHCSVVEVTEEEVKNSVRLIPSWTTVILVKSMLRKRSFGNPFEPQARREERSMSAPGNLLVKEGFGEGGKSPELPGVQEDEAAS
Chain of Phosphatidylinositol 4,5-bisphosphate 3-kinase catalytic subunit alpha isoform (Homo sapiens) (P42336 whole entry, canonical isoform): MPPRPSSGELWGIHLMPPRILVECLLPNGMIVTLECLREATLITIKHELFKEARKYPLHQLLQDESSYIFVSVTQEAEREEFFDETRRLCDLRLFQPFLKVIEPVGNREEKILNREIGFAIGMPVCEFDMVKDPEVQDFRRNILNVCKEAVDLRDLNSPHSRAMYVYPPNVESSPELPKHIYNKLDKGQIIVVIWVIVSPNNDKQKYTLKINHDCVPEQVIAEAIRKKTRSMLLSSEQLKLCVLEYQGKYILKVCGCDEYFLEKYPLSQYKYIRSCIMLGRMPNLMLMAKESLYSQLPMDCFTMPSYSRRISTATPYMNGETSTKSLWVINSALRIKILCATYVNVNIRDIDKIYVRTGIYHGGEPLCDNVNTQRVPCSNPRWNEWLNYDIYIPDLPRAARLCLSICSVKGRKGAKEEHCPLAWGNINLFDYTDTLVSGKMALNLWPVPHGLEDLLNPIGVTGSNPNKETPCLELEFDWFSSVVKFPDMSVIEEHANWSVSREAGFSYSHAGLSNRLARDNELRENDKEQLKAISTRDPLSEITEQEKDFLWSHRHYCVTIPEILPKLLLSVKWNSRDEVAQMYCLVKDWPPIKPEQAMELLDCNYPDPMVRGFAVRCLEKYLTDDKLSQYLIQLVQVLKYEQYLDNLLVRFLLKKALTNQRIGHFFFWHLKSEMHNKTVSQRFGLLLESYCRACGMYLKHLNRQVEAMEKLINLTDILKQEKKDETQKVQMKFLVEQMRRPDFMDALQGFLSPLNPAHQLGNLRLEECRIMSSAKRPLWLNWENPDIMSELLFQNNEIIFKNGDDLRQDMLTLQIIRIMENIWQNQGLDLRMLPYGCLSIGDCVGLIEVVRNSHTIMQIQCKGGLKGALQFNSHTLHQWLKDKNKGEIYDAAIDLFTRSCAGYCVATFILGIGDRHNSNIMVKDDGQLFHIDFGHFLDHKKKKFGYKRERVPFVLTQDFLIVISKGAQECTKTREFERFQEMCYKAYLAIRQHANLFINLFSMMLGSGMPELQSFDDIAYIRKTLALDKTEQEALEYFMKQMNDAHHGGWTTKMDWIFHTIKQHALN
Chain of Activin receptor type-2A (Homo sapiens) (P27037 whole entry): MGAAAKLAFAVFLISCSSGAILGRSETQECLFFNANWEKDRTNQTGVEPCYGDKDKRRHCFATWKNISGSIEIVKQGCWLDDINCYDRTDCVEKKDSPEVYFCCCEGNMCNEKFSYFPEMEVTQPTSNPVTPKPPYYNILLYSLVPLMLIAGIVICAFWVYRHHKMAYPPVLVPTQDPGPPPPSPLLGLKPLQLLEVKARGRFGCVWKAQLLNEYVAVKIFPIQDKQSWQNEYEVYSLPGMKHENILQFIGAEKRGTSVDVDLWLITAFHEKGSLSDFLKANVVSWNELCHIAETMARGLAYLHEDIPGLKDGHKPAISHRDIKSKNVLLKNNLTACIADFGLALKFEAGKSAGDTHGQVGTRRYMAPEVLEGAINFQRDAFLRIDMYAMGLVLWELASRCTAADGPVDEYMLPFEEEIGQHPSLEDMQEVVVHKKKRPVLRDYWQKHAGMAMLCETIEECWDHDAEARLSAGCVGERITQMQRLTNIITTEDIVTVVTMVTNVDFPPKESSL

As for `COc1cc2ncnc(N[C@H](C)c3cccc4ccccc34)c2cc1OC`, the Activity in [1] came out at 86%; in assay [2] it was 88%; in [3], 72%; in [4] it was 100%; in [5] it was 86%; in [6], 92%. In addition, the Activity in assay [7] was 79%; in [8], 94%; in assay [9] it was 100%; in [10] it was 91%; in assay [11], 66%; in [12] it was 76%. Besides, the Activity in assay [13], in [14] and in [15] was 100% each time.
Take `CNCc1ccccc1-c1csc([C@@H](C)Nc2nc(C)nc3cc(OC)c(OC)cc23)c1` [BAY-293]: the result in the assay with K562 was inactive.
Turning to `COc1cc2nc(C)nc(N[C@H](C)c3cccc(-c4cn[nH]c4)c3)c2cc1OC`, the Activity in assay [16] was 85%.

(Values after ChEMBL document CHEMBL5678818, “Discovery of potent SOS1 inhibitors that block RAS activation via disruption of the RAS-SOS1 interaction” (Proc Natl Acad Sci U S A, 2019).)
